In publication PMC8682075 (Biochimie, 2020):
“Also recorded” adds a separate entry of the source. Blank lines part the entries; values can stand above or below the compound they belong to.

What was measured:
[1] = molecular target: T1, MMUT (methylmalonyl-CoA mutase) (Homo sapiens, UniProt P22033); assay: Cobamide equilibrium binding by quenching of intrinsic protein fluorescence; settings: for binding to MMUT (in words): micromolar cobamide concentrations
T1 sequence (P22033 33-750): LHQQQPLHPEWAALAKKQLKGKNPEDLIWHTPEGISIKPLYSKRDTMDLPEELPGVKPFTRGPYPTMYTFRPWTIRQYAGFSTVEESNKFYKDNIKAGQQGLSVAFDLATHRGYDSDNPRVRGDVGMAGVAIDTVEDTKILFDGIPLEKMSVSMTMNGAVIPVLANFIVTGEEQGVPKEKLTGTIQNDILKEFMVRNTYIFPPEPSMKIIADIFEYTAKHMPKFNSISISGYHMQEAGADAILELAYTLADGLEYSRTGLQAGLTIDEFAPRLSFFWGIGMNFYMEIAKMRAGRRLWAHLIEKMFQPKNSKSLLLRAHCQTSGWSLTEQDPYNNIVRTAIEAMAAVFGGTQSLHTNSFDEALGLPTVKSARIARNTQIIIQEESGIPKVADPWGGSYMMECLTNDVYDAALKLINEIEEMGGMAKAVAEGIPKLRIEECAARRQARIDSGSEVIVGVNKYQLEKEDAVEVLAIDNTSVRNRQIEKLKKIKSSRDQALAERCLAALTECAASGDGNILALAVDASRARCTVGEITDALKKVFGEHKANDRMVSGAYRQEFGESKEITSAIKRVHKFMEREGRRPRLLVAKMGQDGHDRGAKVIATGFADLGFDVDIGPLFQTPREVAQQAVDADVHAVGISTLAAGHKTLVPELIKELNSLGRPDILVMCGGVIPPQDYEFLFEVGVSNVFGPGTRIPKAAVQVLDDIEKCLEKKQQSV
How it was run: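 Fluorescence quenching used MMUT at 0.2 μM, from N-terminal His-tag (E. coli BL21(DE3)pLysS) and C-terminal His-tag preparations. Adenosylated cofactor was titrated at 0.19–2.5 μM or 0.23–2.5 μM, depending on cofactor class. Plate-reader excitation/emission was 282/340 nm. Kd came from a quadratic fit allowing for ligand depletion. Values were averaged over ≥5 technical replicates from ≥2 independent experiments.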

[2] = molecular target: T1, MMUT (methylmalonyl-CoA mutase); assay: Coupled thiokinase/DTNB spectrophotometric MMUT activity assay; assay type: biochemical; settings: for MMUT activity with the cobamide (in words): coupled spectrophotometric assay; for KM, app relative to AdoCbl: higher than AdoCbl
How it was run: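 In the coupled kinetic assay, succinyl-CoA was converted by thiokinase to CoA, which was detected spectrophotometrically with DTNB. C-terminally His-tagged MMUT was at 10 nM. Enzymatically made (R)-methylmalonyl-CoA was fixed at 4 mM. Adenosylated cofactor was varied per cofactor, from 0.031 μM at lowest to 12 μM at highest. K_M,app and k_cat come from ≥5 replicates over ≥2 independent experiments and two biological samples.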

MMUT WT = molecular target: T2, MMUT WT (Homo sapiens, UniProt P22033); assay: Activity screen; assay type: biochemical; settings: cobamide 1 μM, MMUT WT 0.01 μM, 30 minutes
T2 sequence (P22033 33-750): T1 sequence (P22033 33-750)
How it was run: (§1)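 At 30 °C, reaction was started with thiokinase, MgCl₂, ADP and methylmalonyl-CoA. Final levels were cofactor 1 μM and (R)-methylmalonyl-CoA 2 mM. Enzyme was WT 0.01 μM, G717V 1 μM, other variants 0.1 μM. After 30 min, an aliquot went into 2.5 mM DTNB; CoA was taken from A412 (ε 14,150 M⁻¹ cm⁻¹).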

[3] = system: Human intrinsic factor (IF); settings: cited from earlier work
[4] = system: MMUT variants G648D, V633G, G717V, P86L, Y100C, Y231N; assay: Activity screen; assay type: biochemical, human; settings: cobamide 1 μM, variants 0.1 μM (G717V 1 μM), 30 minutes
How it was run: as §1

[5] = molecular target: T1, MMUT (methylmalonyl-CoA mutase); assay: Binding kinetics by stopped-flow fluorescence spectroscopy; settings: MMUT 0.2 μM, cobamide 4.8 – 16.2 μM (to 24.3 μM for Ado[Phe]Cba)
How it was run: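 Stopped-flow fluorimetry used C-terminally His-tagged MMUT at 0.2 μM final after mixing. Adenosylated cofactor was added at 4.8, 7.2, 10.8 and 16.2 μM (24.3 μM for one cofactor). Excitation was 282 nm, with emission through a 320 nm long-pass filter. Traces, minus the buffer-addition control, were fitted to first-order exponential decay to give k_obs. k_on was the slope of k_obs versus concentration, from four technical replicates.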

MMUT activity with the cobamide (in words) [2]: active
activity of WT MMUT with the cobamide (in words) (MMUT WT): active
Compound: C/C1=C2/[N-][C@H]([C@H](CC(N)=O)[C@@]2(C)CCC(=O)NC[C@@H](C)OP(=O)([O-])O[C@H]2[C@@H](O)[C@@H](n3cnc4cc(C)ccc43)O[C@@H]2CO)[C@]2(C)N=C(/C(C)=C3N=C(/C=C4N=C1[C@@H](CCC(N)=O)C\4(C)C)[C@@H](CCC(N)=O)[C@]\3(C)CC(N)=O)[C@@H](CCC(N)=O)[C@]2(C)CC(N)=O.[CH2-][C@H]1O[C@@H](n2cnc3c(N)ncnc32)[C@H](O)[C@@H]1O.[Co+3] [Ado[5-MeBza]Cba]

MMUT activity with the cobamide (in words) [2]: active
KM, app relative to AdoCbl [2]: 100 fold
activity of WT MMUT with the cobamide (in words) (MMUT WT): active
Compound: C/C1=C2/[N-][C@H]([C@H](CC(N)=O)[C@@]2(C)CCC(=O)NC[C@@H](C)OP(=O)([O-])O[C@H]2[C@@H](O)[C@@H](Oc3ccccc3)O[C@@H]2CO)[C@]2(C)N=C(/C(C)=C3N=C(/C=C4N=C1[C@@H](CCC(N)=O)C\4(C)C)[C@@H](CCC(N)=O)[C@]\3(C)CC(N)=O)[C@@H](CCC(N)=O)[C@]2(C)CC(N)=O.[CH2-][C@H]1O[C@@H](n2cnc3c(N)ncnc32)[C@H](O)[C@@H]1O.[Co+3] [Ado[Phe]Cba, adenosylphenolylcobamide]

activity of WT MMUT with the cobamide (in words) (MMUT WT): active
Compound: adenosyl-5-fluorobenzimidazolylcobamide [compound P]
activity of MMUT variants with the cobamide (in words) [4]: some variants also had appreciable activity

activity of WT MMUT with the cobamide (in words) (MMUT WT): No activity
Compound: 6-methyladeninylcobamide

kon relative to AdoCbl (in words) [5]: about six times higher
MMUT activity with the cobamide (in words) [2]: active
activity of WT MMUT with the cobamide (in words) (MMUT WT): active
Compound: C/C1=C2/[N-][C@H]([C@H](CC(N)=O)[C@@]2(C)CCC(=O)NC[C@@H](C)OP(=O)([O-])O[C@H]2[C@@H](O)[C@@H](Oc3ccc(C)cc3)O[C@@H]2CO)[C@]2(C)N=C(/C(C)=C3N=C(/C=C4N=C1[C@@H](CCC(N)=O)C\4(C)C)[C@@H](CCC(N)=O)[C@]\3(C)CC(N)=O)[C@@H](CCC(N)=O)[C@]2(C)CC(N)=O.[CH2-][C@H]1O[C@@H](n2cnc3c(N)ncnc32)[C@H](O)[C@@H]1O.[Co+3] [Ado[Cre]Cba]
binding to MMUT (in words) [1]: bound too strongly to measure a Kd value; also recorded: higher affinity for Ado[Cre]Cba than AdoCbl
KM, app (in words) [2]: in the range of the benzimidazolyl cobamides
activity of MMUT variants with the cobamide (in words) [4]: supported activity to a large extent in all of the variants

activity of WT MMUT with the cobamide (in words) (MMUT WT): No activity
Compound: 6-azabenzimidazolylcobamide

Further lines, the compound ahead of its results:

Compound: C/C1=C2/[N-][C@H]([C@H](CC(N)=O)[C@@]2(C)CCC(=O)NC[C@@H](C)OP(=O)([O-])O[C@H]2[C@@H](O)[C@@H](n3cnc4ccccc43)O[C@@H]2CO)[C@]2(C)N=C(/C(C)=C3N=C(/C=C4N=C1[C@@H](CCC(N)=O)C\4(C)C)[C@@H](CCC(N)=O)[C@]\3(C)CC(N)=O)[C@@H](CCC(N)=O)[C@]2(C)CC(N)=O.[CH2-][C@H]1O[C@@H](n2cnc3c(N)ncnc32)[C@H](O)[C@@H]1O.[Co+3] [Ado[Bza]Cba]
difference in Kd relative to AdoCbl [1]: ~ 25 fold
MMUT activity with the cobamide (in words) [2]: active
KM, app relative to AdoCbl [2]: 10 fold
activity of WT MMUT with the cobamide (in words) (MMUT WT): active

Compound: cyanobenzimidazolylcobamide [CN[Bza]Cba]
IF affinity, lower than affinity for CNCbl [3]: no more than 2 fold

Compound: adenosyladeninylcobamide [Ado[Ade]Cba]
IF binding relative to AdoCbl [3]: six orders of magnitude more weakly

Compound: C/C1=C2/[N-][C@H]([C@H](CC(N)=O)[C@@]2(C)CCC(=O)NC[C@@H](C)OP(=O)([O-])O[C@H]2[C@@H](O)[C@@H](n3cnc4nc(C)nc(N)c43)O[C@@H]2CO)[C@]2(C)N=C(/C(C)=C3N=C(/C=C4N=C1[C@@H](CCC(N)=O)C\4(C)C)[C@@H](CCC(N)=O)[C@]\3(C)CC(N)=O)[C@@H](CCC(N)=O)[C@]2(C)CC(N)=O.[CH2-][C@H]1O[C@@H](n2cnc3c(N)ncnc32)[C@H](O)[C@@H]1O.[Co+3] [Ado[2-MeAde]Cba, adenosyl-2-methyladeninylcobamide]
IF binding relative to AdoCbl [3]: six orders of magnitude more weakly

Compound: C/C1=C2/[N-][C@H]([C@H](CC(N)=O)[C@@]2(C)CCC(=O)NC[C@@H](C)OP(=O)([O-])O[C@H]2[C@@H](O)[C@@H](n3cnc4cccc(N)c43)O[C@@H]2CO)[C@]2(C)N=C(/C(C)=C3N=C(/C=C4N=C1[C@@H](CCC(N)=O)C\4(C)C)[C@@H](CCC(N)=O)[C@]\3(C)CC(N)=O)[C@@H](CCC(N)=O)[C@]2(C)CC(N)=O.[CH2-][C@H]1O[C@@H](n2cnc3c(N)ncnc32)[C@H](O)[C@@H]1O.[Co+3] [K, 7-aminobenzimidazolylcobamide]
activity of WT MMUT with the cobamide (in words) (MMUT WT): active
activity of MMUT variants with the cobamide (in words) [4]: partially or entirely lost the ability to use

Compound: C/C1=C2/[N-][C@H]([C@H](CC(N)=O)[C@@]2(C)CCC(=O)NC[C@@H](C)OP(=O)([O-])O[C@H]2[C@@H](O)[C@@H](n3cnc4cccc(C)c43)O[C@@H]2CO)[C@]2(C)N=C(/C(C)=C3N=C(/C=C4N=C1[C@@H](CCC(N)=O)C\4(C)C)[C@@H](CCC(N)=O)[C@]\3(C)CC(N)=O)[C@@H](CCC(N)=O)[C@]2(C)CC(N)=O.[CH2-][C@H]1O[C@@H](n2cnc3c(N)ncnc32)[C@H](O)[C@@H]1O.[Co+3] [J, 7-methylbenzimidazolylcobamide]
activity of WT MMUT with the cobamide (in words) (MMUT WT): active
activity of MMUT variants with the cobamide (in words) [4]: partially or entirely lost the ability to use

Compound: C/C1=C2/[N-][C@H]([C@H](CC(N)=O)[C@@]2(C)CCC(=O)NC[C@@H](C)O)[C@]2(C)N=C(/C(C)=C3N=C(/C=C4N=C1[C@@H](CCC(N)=O)C\4(C)C)[C@@H](CCC(N)=O)[C@]\3(C)CC(N)=O)[C@@H](CCC(N)=O)[C@]2(C)CC(N)=O.[Co+3] [cobinamide]
IF affinity (in words) [3]: low affinity

Compound: C/C1=C2/[N-][C@H]([C@H](CC(N)=O)[C@@]2(C)CCC(=O)NC[C@@H](C)O)[C@]2(C)N=C(/C(C)=C3N=C(/C=C4N=C1[C@@H](CCC(N)=O)C\4(C)C)[C@@H](CCC(N)=O)[C@]\3(C)CC(N)=O)[C@@H](CCC(N)=O)[C@]2(C)CC(N)=O.[CH2-][C@H]1O[C@@H](n2cnc3c(N)ncnc32)[C@H](O)[C@@H]1O.[Co] [Ado-cobinamide]
binding to MMUT (in words) [1]: lower affinity than AdoCbl

Compound: purinylcobamide
activity of WT MMUT with the cobamide (in words) (MMUT WT): No activity

Compound: 3-deazaadeninylcobamide
activity of WT MMUT with the cobamide (in words) (MMUT WT): No activity

Compound: cyano-para-cresolylcobamide [CN[Cre]Cba]
IF affinity (in words) [3]: low affinity

Compound: cyano-5-hydroxybenzimidazolylcobamide [CN[5-OHBza]Cba]
IF affinity, lower than affinity for CNCbl [3]: no more than 2 fold
